Measured values reported in ChEMBL document CHEMBL3875153, “Design and synthesis of isatin/triazole conjugates that induce apoptosis and inhibit migration of MGC-803 cells” (Eur J Med Chem, 2016).
Calls of active or inactive are those of the source. No cut-off for these calls is given here.

Key:
[1] = Cytotoxicity against human HL-7702 cells assessed as growth inhibition after 72 hrs by CCK8 assay; type: toxicity, cell-based, L02; settings: human, HL-7702 cells
Procedure, shortened: (§1)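 Exponentially growing cells were trypsinized and seeded at 2 × 10^4 cells/mL (100 µL/well). After 24 h, medium was replaced with compound at 0.5–256 µM (twofold steps). Plates were incubated 72 h at 37 °C, 5% CO2, then with CCK-8 for 4 h. A450 was read. Three independent runs; IC50 given as mean and SD.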

[2] = Cytotoxicity against human MCF7 cells assessed as growth inhibition after 72 hrs by CCK8 assay; type: functional, cell-based; settings: Homo sapiens, MCF7, 72 h; read-out: IC50; procedure, shortened: as §1
[3] = Cytotoxicity against human TE1 cells assessed as growth inhibition after 72 hrs by CCK8 assay; type: functional, cell-based, TE-1; settings: Homo sapiens, TE-1, 72 h; read-out: IC50; procedure, shortened: as §1
[4] = Cytotoxicity against human MGC803 cells assessed as growth inhibition after 72 hrs by CCK8 assay; type: functional, cell-based, MGC-803; settings: Homo sapiens, MGC-803, 72 h; read-out: IC50; procedure, shortened: as §1
[5] = Cytotoxicity against human SW780 cells assessed as growth inhibition after 72 hrs by CCK8 assay; type: functional, cell-based; settings: Homo sapiens, SW780, 72 h; read-out: IC50; procedure, shortened: as §1
[6] = Cytotoxicity against human GES-1 cells assessed as growth inhibition after 72 hrs by CCK8 assay; type: toxicity, cell-based, GES1; settings: human, GES-1 cells; procedure, shortened: as §1
MGC-803 [7] = assay: Induction of apoptosis in human MGC803 cells assessed as early apoptotic cells at 10 uM after 24 hrs by Annexin-V FITC/propidium iodide staining based flow cytometry (reference value: 0.9 +/- 0.3%); type: functional
MGC-803 [8] = assay: Induction of apoptosis in human MGC803 cells assessed as activation of Bax protein expression at 5 to 20 uM after 24 hrs by Western blot method; type: functional, cell-based
Procedure, shortened: (§2)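 Cells given 0, 5, 10, 20 µM for 24 h, lysed 30 min in RIPA buffer (50 mM Tris-HCl pH 7.5, 150 mM NaCl, detergents) with protease inhibitors. Cleared lysate protein measured by BCA, resolved by SDS-PAGE, moved to nitrocellulose. Membranes blocked in 5% milk, probed with primary antibodies overnight at 4 °C, then secondary (1:5000) 2 h. ECL detection.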

[9] = Cell cycle arrest in human MGC803 cells assessed as accumulation at S phase at 10 uM after 24 hrs by propidium iodide staining based flow cytometry (reference value: 21.32%); type: functional; settings: MGC-803
[10] = Cell cycle arrest in human MGC803 cells assessed as accumulation at G0/G1 phase at 5 uM after 24 hrs by propidium iodide staining based flow cytometry (reference value: 54.77%); type: functional; settings: MGC-803
[11] = Cell cycle arrest in human MGC803 cells assessed as accumulation at S phase at 5 uM after 24 hrs by propidium iodide staining based flow cytometry (reference value: 21.32%); type: functional; settings: MGC-803
MGC-803 [12] = assay: Induction of ROS generation in human MGC803 cells at 5 uM after 24 hrs by DCFH-DA staining based flow cytometry (reference value: 2.84%); type: functional
Procedure, shortened: (§3)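 MGC-803 cells exposed to 0, 5, 10, 20 µM for 24 h, collected, then loaded with DCFH-DA (10 µM) for 30 min at 37 °C. Washed three times in serum-free medium; DCF green fluorescence quantified by flow cytometry as percent fluorescent cells.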

MGC-803 [13] = assay: Induction of apoptosis in human MGC803 cells assessed as increase in caspase-7 protein expression at 5 to 20 uM after 24 hrs by Western blot method; type: functional, cell-based; procedure, shortened: as §2
MGC-803 [14] = assay: Induction of morphological changes in human MGC803 cells assessed as cell debris at 5 to 20 uM after 24 hrs by Hoechst 33258 staining based confocal microscopic analysis; type: functional
Procedure, shortened: (§4)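 MGC-803 cells grown on glass slides to about 70% confluence, treated 24 h at 0, 5, 10, 20 µM. PBS-washed, stained 20 min in dark with 10 µg/mL Hoechst 33258 containing 0.1% Triton X-100, washed, mounted, imaged by laser scanning confocal microscopy. Cell morphology also viewed by inverted microscope.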

MGC-803 [15] = assay: Induction of apoptosis in human MGC803 cells after 24 hrs by Annexin-V FITC/propidium iodide staining based flow cytometry; type: functional, cell-based
[16] = Cell cycle arrest in human MGC803 cells assessed as accumulation at G2/M phase at 20 uM after 24 hrs by propidium iodide staining based flow cytometry (reference value: 20.66%); type: functional; settings: MGC-803
[17] = Cell cycle arrest in human MGC803 cells assessed as accumulation at S phase at 20 uM after 24 hrs by propidium iodide staining based flow cytometry (reference value: 21.32%); type: functional; settings: MGC-803
MGC-803 [18] = assay: Induction of apoptosis in human MGC803 cells assessed as inhibition of Bcl2 protein expression at 5 to 20 uM after 24 hrs by Western blot method; type: functional, cell-based; procedure, shortened: as §2
MGC-803 [19] = assay: Induction of apoptosis in human MGC803 cells assessed as early apoptotic cells at 5 uM after 24 hrs by Annexin-V FITC/propidium iodide staining based flow cytometry (reference value: 0.9 +/- 0.3%); type: functional
MGC-803 [20] = assay: Induction of apoptosis in human MGC803 cells assessed as late apoptotic cells at 20 uM after 24 hrs by Annexin-V FITC/propidium iodide staining based flow cytometry (reference value: 0.4 +/- 0.5%); type: functional
MGC-803 [21] = assay: Induction of apoptosis in human MGC803 cells assessed as late apoptotic cells at 5 uM after 24 hrs by Annexin-V FITC/propidium iodide staining based flow cytometry (reference value: 0.4 +/- 0.5%); type: functional
MGC-803 [22] = assay: Anti-migratory activity against human MGC803 cells after 24 hrs by Hoechst 33258 staining based transwell assay; type: functional, cell-based
Procedure, shortened: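 MGC-803 cells, 10,000 per upper chamber in 100 µL medium with 1% FBS plus compound (0, 2, 4, 8 µM). Lower chamber held medium with 20% FBS as chemoattractant. After 24 h, chambers PBS-washed, cells stained with Hoechst 33258 (10 µg/mL), migrated cells counted by high content screening.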

MGC-803 [23] = assay: Induction of apoptosis in human MGC803 cells assessed as increase in caspase-9 cleavage at 5 to 20 uM after 24 hrs by Western blot method; type: functional, cell-based; procedure, shortened: as §2
MGC-803 [24] = assay: Induction of apoptosis in human MGC803 cells assessed as increase in caspase-6 protein expression at 5 to 20 uM after 24 hrs by Western blot method; type: functional, cell-based; procedure, shortened: as §2
MGC-803 [25] = assay: Induction of apoptosis in human MGC803 cells assessed as increase in PARP cleavage at 5 to 20 uM after 24 hrs by Western blot method; type: functional, cell-based; procedure, shortened: as §2
MGC-803 [26] = assay: Induction of apoptosis in human MGC803 cells assessed as increase in caspase-8 cleavage at 5 to 20 uM after 24 hrs by Western blot method; type: functional, cell-based; procedure, shortened: as §2
[27] = Cell cycle arrest in human MGC803 cells assessed as accumulation at G2/M phase after 24 hrs by propidium iodide staining based flow cytometry; type: functional; settings: MGC-803
MGC-803 [28] = assay: Induction of morphological changes in human MGC803 cells assessed as chromatin condensation at 5 to 20 uM after 24 hrs by Hoechst 33258 staining based confocal microscopic analysis; type: functional, cell-based; procedure, shortened: as §4
[29] = Cell cycle arrest in human MGC803 cells assessed as accumulation at G2/M phase at 5 uM after 24 hrs by propidium iodide staining based flow cytometry (reference value: 20.66%); type: functional; settings: MGC-803
[30] = Cell cycle arrest in human MGC803 cells assessed as accumulation at G0/G1 phase at 20 uM after 24 hrs by propidium iodide staining based flow cytometry (reference value: 54.77%); type: functional; settings: MGC-803
MGC-803 [31] = assay: Induction of ROS generation in human MGC803 cells at 20 uM after 24 hrs by DCFH-DA staining based flow cytometry (reference value: 2.84%); type: functional; procedure, shortened: as §3
MGC-803 [32] = assay: Induction of morphological changes in human MGC803 cells assessed as cell rounding up at 5 to 20 uM after 24 hrs by Hoechst 33258 staining based confocal microscopic analysis; type: functional; procedure, shortened: as §4
MGC-803 [33] = assay: Induction of ROS generation in human MGC803 cells after 24 hrs by DCFH-DA staining based flow cytometry; type: functional, cell-based; procedure, shortened: as §3
MGC-803 [34] = assay: Induction of apoptosis in human MGC803 cells assessed as early apoptotic cells at 20 uM after 24 hrs by Annexin-V FITC/propidium iodide staining based flow cytometry (reference value: 0.9 +/- 0.3%); type: functional
MGC-803 [35] = assay: Inhibition of LSD1 expression in human MGC803 cells after 24 hrs by Western blot method; type: functional, cell-based; procedure, shortened: as §2
MGC-803 [36] = assay: Induction of morphological changes in human MGC803 cells assessed as nuclear fragmentation at 5 to 20 uM after 24 hrs by Hoechst 33258 staining based confocal microscopic analysis; type: functional, cell-based; procedure, shortened: as §4
MGC-803 [37] = assay: Induction of morphological changes in human MGC803 cells assessed as nuclear condensation at 5 to 20 uM after 24 hrs by Hoechst 33258 staining based confocal microscopic analysis; type: functional, cell-based; procedure, shortened: as §4
MGC-803 [38] = assay: Induction of ROS generation in human MGC803 cells at 10 uM after 24 hrs by DCFH-DA staining based flow cytometry (reference value: 2.84%); type: functional; procedure, shortened: as §3
MGC-803 [39] = assay: Induction of apoptosis in human MGC803 cells assessed as late apoptotic cells at 10 uM after 24 hrs by Annexin-V FITC/propidium iodide staining based flow cytometry (reference value: 0.4 +/- 0.5%); type: functional
MGC-803 [40] = assay: Induction of apoptosis in human MGC803 cells assessed as increase in caspase-3 protein expression at 5 to 20 uM after 24 hrs by Western blot method; type: functional, cell-based; procedure, shortened: as §2
[41] = Cell cycle arrest in human MGC803 cells assessed as accumulation at G0/G1 phase at 10 uM after 24 hrs by propidium iodide staining based flow cytometry (reference value: 54.77%); type: functional; settings: MGC-803
MGC-803 [42] = assay: Induction of apoptosis in human MGC803 cells assessed as inhibition of Mcl1 protein expression at 5 to 20 uM after 24 hrs by Western blot method; type: functional, cell-based; procedure, shortened: as §2
[43] = Cell cycle arrest in human MGC803 cells assessed as accumulation at G2/M phase at 10 uM after 24 hrs by propidium iodide staining based flow cytometry (reference value: 20.66%); type: functional; settings: MGC-803

O=c1[nH]cc(F)c(=O)[nH]1 [FLUOROURACIL]
IC50 at 72 h [1]: 12.8 µM
IC50 [2]: 13.2 µM
IC50 [3]: 17.3 µM
IC50 [4]: 10.6 µM
IC50 [5]: 6.99 µM
IC50 at 72 h [6]: 13.8 µM

O=C(Cn1cc(CN2C(=O)C(=O)c3c(Cl)ccc(Cl)c32)nn1)Nc1ccccc1
IC50 at 72 h [1]: 24.9 µM
IC50 [2]: 38.5 µM
IC50 [3]: 30.6 µM
IC50 [4]: 17.5 µM
IC50 [5]: 27 µM
IC50 at 72 h [6]: 24.9 µM

O=C1C(=O)N(Cc2cn(CC(=O)N3CCCCC3)nn2)c2c(Cl)ccc(Cl)c21
IC50 at 72 h [1]: 39.3 µM
IC50 [2]: 34.6 µM
IC50 [3]: 40.6 µM
IC50 [4]: 18.7 µM
IC50 [5]: 29.7 µM
IC50 at 72 h [6]: 50.7 µM

O=C1C(=O)N(Cc2cn(CC(=O)N3CCCC3)nn2)c2c(Cl)ccc(Cl)c21
IC50 at 72 h [1]: > 128 µM
IC50 [2]: 62.4 µM
IC50 [3]: 51.6 µM
IC50 [4]: 14.8 µM
IC50 [5]: 48.2 µM
IC50 at 72 h [6]: 88.7 µM

O=C(Cn1cc(CN2C(=O)C(=O)c3c(Cl)ccc(Cl)c32)nn1)OC1CCCCC1
IC50 at 72 h [1]: 40.3 µM
IC50 [2]: 18.9 µM
IC50 [3]: 14.2 µM
Activity (MGC-803 [7]): 10.3%
Activity (MGC-803 [8]): Active
Activity [9]: 24%
Activity [10]: 48.7%
Activity [11]: 21.5%
Activity (MGC-803 [12]): 6.04%
IC50 [4]: 9.78 µM
Activity (MGC-803 [13]): Active
Activity (MGC-803 [14]): Active
Activity (MGC-803 [15]): Dose-dependent effect
Activity [16]: 32.3%
Activity [17]: 23.5%
inhibition (MGC-803 [18]): Active
Activity (MGC-803 [19]): 7.8%
Activity (MGC-803 [20]): 4.5%
Activity (MGC-803 [21]): 5%
Activity (MGC-803 [22]): Dose-dependent effect
Activity (MGC-803 [23]): Active
Activity (MGC-803 [24]): Active
Activity (MGC-803 [25]): Active
Activity (MGC-803 [26]): Active
Activity [27]: Dose-dependent effect
Activity (MGC-803 [28]): Active
Activity [29]: 24.1%
IC50 [5]: 25.2 µM
Activity [30]: 34.8%
Activity (MGC-803 [31]): 19.3%
Activity (MGC-803 [32]): Active
Activity (MGC-803 [33]): Dose-dependent effect
Activity (MGC-803 [34]): 18%
inhibition (MGC-803 [35]): Dose-dependent effect
Activity (MGC-803 [36]): Active
Activity (MGC-803 [37]): Active
Activity (MGC-803 [38]): 10.3%
Activity (MGC-803 [39]): 5.7%
Activity (MGC-803 [40]): Active
Activity [41]: 40.3%
inhibition (MGC-803 [42]): Active
Activity [43]: 28.7%
IC50 at 72 h [6]: 36 µM
